Results: ChEMBL document CHEMBL2401724, “Synthesis and structure--activity relationships of N²-alkylated quaternary β-carbolines as novel antitumor agents” (Eur J Med Chem, 2013)

Assays:
[1] = Antitumor activity against mouse Sarcoma 180 cells allografted in mouse assessed as tumor growth inhibition at 2.5 mg/kg, ip qd administered for 7 days measured after 21 days relative to control; type: functional; conditions: Sarcoma-180, ip, route intraperitoneal, read-out: TGI
Procedure, shortened: (§1)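 Tumour cells (S180 sarcoma or Lewis lung) were first grown in mice for 7 days, then harvested. Viable cells (2 × 10⁶/mouse) were injected s.c. into the armpit. Groups of 10 female mice received the compound i.p. once daily for 7 consecutive days, starting 24 h after inoculation. Cyclophosphamide 30 mg/kg served as positive control and vehicle as negative control. Body weights were taken every 3 days. Mice were killed on day 21 post-inoculation, and tumours were excised and weighed to calculate the inhibition rate versus control.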

[2] = Acute toxicity in ip dosed C57BL/6 mouse after 14 days; type: organism-based; conditions: in vivo
Procedure, shortened: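 C57BL/6 mice (9–12 weeks, 18–22 g), single i.p. dose; watched continuously for 2 h, intermittently over 24 h, then occasionally to day 14 for behaviour, deaths and delayed effects. Survivors killed at day 14; heart, liver, kidneys inspected macroscopically, early deaths also examined. LD50 derived graphically.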

BGC-823 = experiment: Cytotoxicity against human BGC823 cells by MTT assay; type: functional, cell-based
Procedure, shortened: (§2)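 Cell lines were cultured in 96-well microtitre plates at 37 °C in humidified 5% CO₂. Compounds were dissolved in DMSO, at ≤2% (v/v) final in the growth medium. Viability was read by MTT staining, expressed relative to untreated cells.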

[3] = Cytotoxicity against mouse LLC cells by MTT assay; type: functional, cell-based; conditions: Lewis lung carcinoma; procedure, shortened: as §2
SK-OV-3 = experiment: Cytotoxicity against human SKOV3 cells by MTT assay; type: functional, cell-based; procedure, shortened: as §2
[4] = Cytotoxicity against human ECA109 cells by MTT assay; type: functional, cell-based; conditions: ECa-109; procedure, shortened: as §2
769-P = experiment: Cytotoxicity against human 769-P cells by MTT assay; type: functional, cell-based; procedure, shortened: as §2
A-375 = experiment: Cytotoxicity against human A375 cells by MTT assay; type: functional, cell-based; procedure, shortened: as §2
CWR22R = experiment: Cytotoxicity against human 22Rv1 cells by MTT assay; type: functional, cell-based; procedure, shortened: as §2
HT-29 = experiment: Cytotoxicity against human HT-29 cells by MTT assay; type: functional, cell-based; procedure, shortened: as §2
HepG2 = experiment: Cytotoxicity against human HepG2 cells by MTT assay; type: functional, cell-based; procedure, shortened: as §2
MCF7 = experiment: Cytotoxicity against human MCF7 cells by MTT assay; type: functional, cell-based; procedure, shortened: as §2
[5] = Antitumor activity against mouse Sarcoma 180 cells allografted in mouse assessed as tumor growth inhibition at 4 mg/kg, ip qd administered for 7 days measured after 21 days relative to control; type: functional; conditions: Sarcoma-180, ip, route intraperitoneal, read-out: TGI; procedure, shortened: as §1
LoVo = experiment: Cytotoxicity against human LoVo cells; type: functional, cell-based
[6] = tested on: Lewis lung carcinoma cell line; experiment: Antitumor activity against mouse LLC cells allografted in mouse assessed as tumor growth inhibition at 4 mg/kg, ip qd administered for 7 days measured after 21 days relative to control; type: functional; conditions: route intraperitoneal, read-out: TGI; procedure, shortened: as §1
[7] = Antitumor activity against mouse Sarcoma 180 cells allografted in mouse assessed as tumor growth inhibition at 1.75 mg/kg, ip qd administered for 7 days measured after 21 days relative to control; type: functional; conditions: Sarcoma-180, ip, route intraperitoneal, read-out: TGI; procedure, shortened: as §1
[8] = tested on: Lewis lung carcinoma cell line; experiment: Antitumor activity against mouse LLC cells allografted in mouse assessed as tumor growth inhibition at 1.75 mg/kg, ip qd administered for 7 days measured after 21 days relative to control; type: functional; conditions: route intraperitoneal, read-out: TGI; procedure, shortened: as §1

Q: With `Fc1ccc(C[n+]2ccc3c4ccccc4n(CCCc4ccccc4)c3c2)cc1.[Cl-]` as the molecule, how does the inhibition in vivo at 2.5 mg/kg [1] read?
A: 51.5%

Q: What about the LD50 at 336 h [2] of the same molecule?
A: 12.5 mg/kg

Q: What about the IC50 (BGC-823) of the same molecule?
A: 8.1 µM

Q: And the IC50 [3]?
A: 8.1 µM

Q: What about the IC50 (SK-OV-3) of the same molecule?
A: 12.2 µM

Q: And the IC50 [4]?
A: 5.3 µM

Q: And the IC50 (769-P)?
A: 14.3 µM

Q: And the IC50 (A-375)?
A: 10.4 µM

Q: What about the IC50 (CWR22R) of the same molecule?
A: 4.3 µM

Q: What about the IC50 (HT-29) of the same molecule?
A: 9.1 µM

Q: And the IC50 (HepG2)?
A: 10.4 µM

Q: What about the IC50 (MCF7) of the same molecule?
A: 9.7 µM

Q: Which inhibition in vivo at 4 mg/kg [5] does the source give for `c1ccc(Cn2c3ccccc3c3cc[n+](Cc4ccccc4)cc32)cc1` here?
A: 45.9%

Q: And the IC50 (BGC-823)?
A: 38.7 µM

Q: And the IC50 [3]?
A: < 2 µM

Q: And the IC50 (SK-OV-3)?
A: 16.9 µM

Q: What about the IC50 [4] of the same molecule?
A: 32.7 µM

Q: What about the IC50 (769-P) of the same molecule?
A: 8.7 µM

Q: And the IC50 (A-375)?
A: 7.8 µM

Q: And the IC50 (CWR22R)?
A: 5.7 µM

Q: And the IC50 (HT-29)?
A: 42.5 µM

Q: And the IC50 (HepG2)?
A: 34.6 µM

Q: And the IC50 (MCF7)?
A: 18.7 µM

Q: And the IC50 (LoVo)?
A: 20 µM

Q: And the inhibition in vivo at 4 mg/kg [6]?
A: 48.5%

Q: For `[Br-].c1ccc(CCCn2c3ccccc3c3cc[n+](Cc4ccccc4)cc32)cc1`, which inhibition in vivo at 1.75 mg/kg [7] is on record?
A: 62.1%

Q: And the LD50 at 336 h [2]?
A: 8.9 mg/kg

Q: What about the IC50 (BGC-823) of the same molecule?
A: 8.5 µM

Q: And the IC50 [3]?
A: 3.9 µM

Q: And the IC50 (SK-OV-3)?
A: 4.4 µM

Q: And the IC50 [4]?
A: 11.7 µM

Q: What about the IC50 (769-P) of the same molecule?
A: 4.9 µM

Q: And the IC50 (A-375)?
A: 8.7 µM

Q: What about the IC50 (CWR22R) of the same molecule?
A: 3.2 µM

Q: And the IC50 (HT-29)?
A: 7.6 µM

Q: And the IC50 (HepG2)?
A: 7.9 µM

Q: What about the IC50 (MCF7) of the same molecule?
A: 14.4 µM

Q: And the inhibition in vivo at 1.75 mg/kg [8]?
A: 59.2%
